Holding throughout (type): functional
The species named for experiment [1] is Oryctolagus cuniculus. In words: Compound was evaluated for the ability to lower total serum cholesterol levels in 4 Watanabe heritable hyperlipidemic (WHHL) rabbits on day 56. In short, it runs like this:
(§1)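 Modified WHHL rabbits (British half-lop × WHHL cross, homozygous LDL-receptor deficient), age 14 ± 1 weeks, fed 100 g/day rabbit chow repelleted with compound at 1% (wt/wt), content checked by HPLC; controls got plain chow (n = 10). Total serum cholesterol measured enzymatically on days 0, 28, 56 and 84; group mean ± SEM (mg/dL).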

The species entered for experiment [2] is Oryctolagus cuniculus. In words: Compound was evaluated for the ability to lower total serum cholesterol levels in 4 Watanabe heritable hyperlipidemic (WHHL) rabbits on day 84. In short, it runs like this: as §1
Experiment [3] is filed under the species Oryctolagus cuniculus. In words: Compound concentration in serum. The procedure, abridged: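 Rabbits fed 1% (wt/wt) drug in chow (100 g/day) for 84 days. Serum taken at sacrifice on day 84 and extracted with ether/ethanol; extract dried under N2, redissolved, and run on reverse-phase C18 HPLC in acetonitrile/water (85/15) at 1.5 mL/min with detection at 240 nm. Results given as μg/mL, mean ± SEM.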

The species entered for experiment [4] is Oryctolagus cuniculus. In words: Compound concentration in low-density lipoprotein (LDL). The procedure, abridged:
(§2)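 Day-84 plasma (EDTA) from rabbits fed 1% drug in chow. LDL isolated by sequential ultracentrifugation at d = 1.019–1.063 g/mL, brought back to the original serum volume, and drug measured by HPLC. Molecules per particle calculated from LDL protein, taking apoB (mw 500 000) as one copy per particle. Mean ± SEM.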

The species named for experiment [5] is Oryctolagus cuniculus. In words: Percent atherosclerotic lesions in WHHL rabbits. The procedure, abridged:
(§3)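 WHHL rabbits (homozygous LDL-receptor deficient, British half-lop cross, 14 ± 1 weeks) fed 100 g/day chow containing 1% (wt/wt) drug for 84 days, then killed by iv pentobarbital. Aortas stained with Sudan IV; sudanophilic area in thoracic aorta quantified by digital image analysis from staining density. Values are percent lesion area per group.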

The species named for experiment [6] is Oryctolagus cuniculus. In words: Prevention of Cu2+-induced lipid peroxidation of LDL. In short, it runs like this: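 LDL (d 1.019–1.063 g/mL) isolated from each drug-fed rabbit at day 84 and dialyzed against PBS. Incubated with 5 μM CuSO4 (final) at 37 °C for 3 h; reaction stopped with EDTA. 50 μg LDL treated with TCA and 0.67% TBA at 90 °C for 30 min. TBARS read at 532 nm against an MDA standard curve (0–5 nmol).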

Experiment [7] is filed under the species Oryctolagus cuniculus. In words: Compound was evaluated for the ability to lower total serum cholesterol levels in 4 Watanabe heritable hyperlipidemic (WHHL) rabbits on day 0. In short, it runs like this:
as §1

The species entered for experiment [8] is Oryctolagus cuniculus. In words: Compound was evaluated for the ability to lower total serum cholesterol levels in 4 Watanabe heritable hyperlipidemic (WHHL) rabbits on day 28. The procedure, abridged:
as §1

Experiment [9] in a line: Molar content of compound in low-density lipoprotein (LDL) was obtained from the ratio of molecules to that of LDL particles. The procedure, abridged:
as §2

Experiment [10] is filed under the species Oryctolagus cuniculus. In words: Compound was evaluated for the ability to lower total serum cholesterol levels in 5 Watanabe heritable hyperlipidemic (WHHL) rabbits on day 56. The procedure, abridged:
as §1

For experiment [11], the species on record is Oryctolagus cuniculus. In words: Compound was evaluated for the ability to lower total serum cholesterol levels in 5 Watanabe heritable hyperlipidemic (WHHL) rabbits on day 84. In short, it runs like this:
as §1

The species named for experiment [12] is Oryctolagus cuniculus. In words: % atherosclerotic lesions in WHHL rabbits. The procedure, abridged: as §3
The species named for experiment [13] is Oryctolagus cuniculus. In words: Compound was evaluated for the ability to lower total serum cholesterol levels in 5 Watanabe heritable hyperlipidemic (WHHL) rabbits on day 28. The procedure, abridged:
as §1

The species named for experiment [14] is Oryctolagus cuniculus. In words: Compound was evaluated for the ability to lower total serum cholesterol levels in 5 Watanabe heritable hyperlipidemic (WHHL) rabbits on day 0. The procedure, abridged: as §1

`CC(C)(Sc1cc(C(C)(C)C)c(O)c(C(C)(C)C)c1)Sc1cc(C(C)(C)C)c(O)c(C(C)(C)C)c1` [PROBUCOL]: the “Cholesterol Concentration” value stood at 731 mg/dL in the experiment filed under Oryctolagus cuniculus [1], 698 mg/dL in the experiment filed under Oryctolagus cuniculus [2], 658 mg/dL in the experiment listed under Oryctolagus cuniculus [7] and 728 mg/dL in the experiment filed under Oryctolagus cuniculus [8]. For the same compound, the “Drug Conc (serum)” value in the experiment listed under Oryctolagus cuniculus [3] came out at 56 µg/mL. The “Drug Conc (LDL)” value in the experiment filed under Oryctolagus cuniculus [4] amounted to 41 µg/mL. The Lesion in the experiment filed under Oryctolagus cuniculus [5] is given as 47%. Further, the Lipid peroxidation (nM MDA (mg LDL)-1) in the experiment filed under Oryctolagus cuniculus [6] worked out at 25. In addition, the Molar content (Molecules (LDL particle)-1) in [9] is 11.3.

For the compound `CCCCC(C)(Sc1cc(C)c(O)c(C(C)(C)C)c1)Sc1cc(C)c(O)c(C(C)(C)C)c1`, the “Cholesterol Concentration” value stood at 1079 mg/dL in the experiment filed under Oryctolagus cuniculus [10], 1095 mg/dL in the experiment listed under Oryctolagus cuniculus [11], 1042 mg/dL in the experiment filed under Oryctolagus cuniculus [13] and 1005 mg/dL in the experiment filed under Oryctolagus cuniculus [14]. Further, the “Drug Conc (serum)” value in the experiment filed under Oryctolagus cuniculus [3] is 6.4 µg/mL. This compound also came in with a Lesion in the experiment filed under Oryctolagus cuniculus [12] of 81%. The “Drug Conc (LDL)” value in the experiment listed under Oryctolagus cuniculus [4] came to 3 µg/mL. Further, in the experiment listed under Oryctolagus cuniculus [6], the Lipid peroxidation (nM MDA (mg LDL)-1) was found to be 33. Further, in experiment [9], the Molar content (Molecules (LDL particle)-1) worked out at 0.7.

As to `CC(C)(C)c1cc(SCSc2cc(C(C)(C)C)c(O)c(C(C)(C)C)c2)cc(C(C)(C)C)c1O`, the “Cholesterol Concentration” value in the experiment listed under Oryctolagus cuniculus [10] was found to be 766 mg/dL; in the experiment listed under Oryctolagus cuniculus [11] it was 734 mg/dL; in the experiment filed under Oryctolagus cuniculus [13] it was 905 mg/dL; in the experiment listed under Oryctolagus cuniculus [14], 890 mg/dL. Moreover, the “Drug Conc (serum)” value in the experiment listed under Oryctolagus cuniculus [3] amounted to 135 µg/mL. Moreover, in the experiment filed under Oryctolagus cuniculus [12], the Lesion came out at 39%. Further, the “Drug Conc (LDL)” value in the experiment filed under Oryctolagus cuniculus [4] came out at 65 µg/mL. This compound came in with a Lipid peroxidation (nM MDA (mg LDL)-1) in the experiment filed under Oryctolagus cuniculus [6] of 16. For the same compound, the Molar content (Molecules (LDL particle)-1) in experiment [9] was determined as 20.3.

With `CCCC(C)(Sc1cc(C(C)(C)C)c(O)c(C(C)(C)C)c1)Sc1cc(C(C)(C)C)c(O)c(C(C)(C)C)c1`, the “Cholesterol Concentration” value was found to be 796 mg/dL in the experiment filed under Oryctolagus cuniculus [1], 782 mg/dL in the experiment filed under Oryctolagus cuniculus [2], 685 mg/dL in the experiment listed under Oryctolagus cuniculus [7] and 885 mg/dL in the experiment listed under Oryctolagus cuniculus [8]. In addition, in the experiment listed under Oryctolagus cuniculus [3], the “Drug Conc (serum)” value was 42 µg/mL. This compound also came in with a Lesion in the experiment filed under Oryctolagus cuniculus [12] of 53%. Further, the “Drug Conc (LDL)” value in the experiment filed under Oryctolagus cuniculus [4] worked out at 23 µg/mL. In the experiment filed under Oryctolagus cuniculus [6], this compound gave a Lipid peroxidation (nM MDA (mg LDL)-1) of 30. The Molar content (Molecules (LDL particle)-1) in experiment [9] amounted to 6.2.
